In ChEMBL document CHEMBL1132620, “Piperazine imidazo[1,5-a]quinoxaline ureas as high-affinity GABAA ligands of dual functionality” (J Med Chem, 1999):
pKi: −log10 of the molar value. The source made the active and inactive calls. No cut-off for these calls is given here.

What was measured:
[1] = Area under curve was determined for the compound after po dose of 5.46 mg/kg in rats; assay type: ADME, organism-based; parameters: dose 5.46 mg/kg, route oral; conditions: rat, in vivo
[2] = Maximum serum concentration after po dose of 5.46 mg/kg in rats; assay type: ADME, organism-based; parameters: dose 5.46 mg/kg, route oral; conditions: rat
[3] = Time at which Cmax was reached was determined for the compound after po dose of 5.46 mg/kg in rats; assay type: ADME, organism-based; parameters: dose 5.46 mg/kg, route oral; conditions: rat, in vivo
Method in brief: (§1)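 Male Sprague–Dawley rats dosed orally with compound in a solution formulation, n = 3–4 per compound; serum drug concentrations measured over time, lower limit of quantitation 50 ng/mL. Tmax reported as the range of observed values across animals.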

[4] = Half-life after po dose of 5.46 mg/kg in rats; assay type: ADME, organism-based; parameters: dose 5.46 mg/kg, route oral; conditions: rat, in vivo
[5] = molecular target: GABA-A receptor; anion channel; assay: (§2) Displacement of [3H]flunitrazepam from GABA-A benzodiazepine receptor of rat cortical membranes; assay type: cell membranes, Membrane
Method in brief: (§3)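 Rat membranes incubated 60 min at 4 °C with [3H]flunitrazepam, 50 µg membrane protein and graded test drug in 200 µL containing NaCl, 10 mM Hepes/Tris pH 7.4 and 1 mM MgCl2; bound ligand separated by rapid filtration on GF/B; mean affinity, SE ≤10% of mean.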

[6] = molecular target: T1, GABA-A receptor; anion channel (Rattus norvegicus) (UniProt O09028+P15431+P18506+P18508+P19969+P20236+P23574+P23576+P28471+P28473+P30191+P62813+P63079+P63138+Q91ZM7+Q9ES14); assay: Inhibition of [35S]TBPS binding to GABA-A Benzodiazepine receptor of rat brain membranes; assay type: cell membranes; conditions: Membrane
[7] = molecular target: T2, GABA-A receptor; alpha-1/beta-2/gamma-2 (Homo sapiens) (UniProt P14867+P47870+P18507); assay: (§4) In vitro GABA-mediated chloride current in A293 cells expressing GABA-A benzodiazepine receptor alpha-1-beta-2-gamma-2 subunits at 5 uM; assay type: functional, cell-based; conditions: HEK293
Mus musculus [8] = organism: Mus musculus; assay: Ability to antagonize the muscle relaxation effect in mice caused by a benzodiazepine full agonist, triazolam.; assay type: functional
Method in brief: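 Muscle relaxation induced by triazolam; test compound and triazolam given separately, traction scored 30 min after dosing; ED50 for blocking the relaxant effect.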

Mus musculus [9] = assay: In vivo efficacy is evaluated by percent control of cerebellar GMP levels in (drug+stress) treated mice/mice under stress; assay type: functional; parameters: concentration or dose not given beside the values
Method in brief: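 Male CF-1 mice given drug orally in vehicle 122 before electric footshock stress, controls given vehicle (1 mL/100 g); killed 30 min after treatment; cerebellum homogenized in 1% perchloric acid, iced 30 min, boiled 5 min, spun 17000g 20 min; supernatant cGMP by radioimmunoassay, expressed as % of stress control.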

Mus musculus [10] = assay: In vivo acute electroshock physical dependence activity in mice; Not active.; assay type: functional, organism-based
Rattus norvegicus [11] = assay: In vivo efficacy evaluated for ability to antagonize metrazole induced clonic convulsions in rat after ip injection; assay type: functional
[12] = molecular target: T1, GABA-A receptor; anion channel (Rattus norvegicus); conditions: Membrane
[13] = Total plasma clearance Clp was determined for the compound after iv dose of 5.06 mg/kg in rats; assay type: ADME, organism-based; parameters: dose 5.06 mg/kg, route intravenous; conditions: rat, read-out: Clp (converted)
[14] = Area under curve was determined for the compound after iv dose of 5.06 in rats; assay type: ADME, organism-based; conditions: rat, in vivo
[15] = Area under curve was determined for the compound after po dose of 5.01 mg/kg in rats; assay type: ADME, organism-based; parameters: dose 5.01 mg/kg, route oral; conditions: rat, in vivo
[16] = Maximum serum concentration was determined for the compound after po dose of 5.01 mg/kg in rats; assay type: ADME, organism-based; parameters: dose 5.01 mg/kg, route oral; conditions: rat
[17] = Oral bioavailability at a dose of 5.01 mg/kg in rats; assay type: ADME, organism-based; conditions: rat, in vivo
[18] = Time at which Cmax was reached was determined for the compound after po dose of 5.01 mg/kg in rats; assay type: ADME, organism-based; parameters: dose 5.01 mg/kg, route oral; conditions: rat, in vivo; method in brief: as §1
[19] = Half-life after iv dose of 5.06 mg/kg in rats; assay type: ADME, organism-based; parameters: dose 5.06 mg/kg, route intravenous; conditions: rat, in vivo
[20] = Half-life after po dose of 5.01 mg/kg in rats; assay type: ADME, organism-based; parameters: dose 5.01 mg/kg, route oral; conditions: rat, in vivo
[21] = molecular target: T1, GABA-A receptor; anion channel (Rattus norvegicus); assay: as §2; assay type: cell membranes; parameters: concentration or dose not given beside the values; conditions: Membrane, concentration not given here; method in brief: as §3
[22] = molecular target: T1, GABA-A receptor; anion channel (Rattus norvegicus); assay: Shift in [35S]TBPS binding to GABA-A Benzodiazepine receptor of rat brain membrane
Mus musculus [23] = assay: In vivo acute electroshock physical dependence activity in mice; Inactive; assay type: functional, organism-based
Rattus norvegicus [24] = assay: Mean number of shocks produced by CDPZ in rats at a dose of 12 mg/kg was determined by vogel's punished licking assay; assay type: functional
Method in brief: (§5)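 Vogel punished licking test in rats; number of shocks accepted recorded per dose group (n 6–10); each dose compared with the 0 mg/kg group of the same experiment by Wilcoxon rank sum test.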

Rattus norvegicus [25] = assay: Mean number of shocks produced by the compound in rats at a dose of 0 mg/kg was determined by vogel's punished licking assay; assay type: functional; method in brief: as §5
Rattus norvegicus [26] = assay: Mean number of shocks produced by the compound in rats at a dose of 0.3 mg/kg was determined by vogel's punished licking assay; assay type: functional; method in brief: as §5
Rattus norvegicus [27] = assay: Mean number of shocks produced by the compound in rats at a dose of 1 mg/kg was determined by vogel's punished licking assay; assay type: functional; method in brief: as §5
Rattus norvegicus [28] = assay: Mean number of shocks produced by the compound in rats at a dose of 10 mg/kg was determined by vogel's punished licking assay; assay type: functional; method in brief: as §5
Rattus norvegicus [29] = assay: Mean number of shocks produced by the compound in rats at a dose of 3 mg/kg was determined by vogel's punished licking assay; assay type: functional; method in brief: as §5
[30] = molecular target: T2, GABA-A receptor; alpha-1/beta-2/gamma-2 (Homo sapiens); assay: as §4; assay type: functional, cell-based; conditions: HEK293; remark: listed apart in the source
Rattus norvegicus [31] = assay: Total plasma clearance was determined for the compound after iv dose of 4.74 mg/kg in rats; assay type: ADME, organism-based; parameters: dose 4.74 mg/kg, route intravenous; conditions: in vivo
Rattus norvegicus [32] = assay: Area under curve was determined for the compound after iv dose of 4.74 mg/kg in rats; assay type: ADME, organism-based; parameters: dose 4.74 mg/kg, route intravenous; conditions: in vivo
[33] = Half-life after iv dose of 4.74 mg/kg in rats; assay type: ADME, organism-based; parameters: dose 4.74 mg/kg, route intravenous; conditions: rat, in vivo
[34] = molecular target: GABA A receptor alpha-3/beta-2/gamma-2 (Homo sapiens) (UniProt P47870+P18507+P34903); assay: In vitro GABA-mediated chloride current in A293 cells expressing GABA-A benzodiazepine receptor alpha-3-beta-2-gamma-2 subunits at 5 uM; assay type: functional, cell-based; conditions: HEK293
Rattus norvegicus [35] = assay: Geller-cook activity was determined using wilcoxon signed rank test on non punished schedule at dose 0.3 mg/kg.; assay type: functional
Method in brief: (§6)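 Geller–Cook conflict schedule with punished and nonpunished response rates recorded per treatment; 6 animals per dose, controls 12–17; each dose compared to its own control by Wilcoxon signed rank test, p < 0.05.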

Rattus norvegicus [36] = assay: Geller-cook activity was determined using wilcoxon signed rank test on non punished schedule at dose 1 mg/kg.; assay type: functional; method in brief: as §6
Rattus norvegicus [37] = assay: Geller-cook activity was determined using wilcoxon signed rank test on non punished schedule at dose 3 mg/kg.; assay type: functional; method in brief: as §6
Rattus norvegicus [38] = assay: Geller-cook activity was determined using wilcoxon signed rank test on punished schedule at dose 0.3 mg/kg.; assay type: functional; method in brief: as §6
Rattus norvegicus [39] = assay: Geller-cook activity was determined using wilcoxon signed rank test on punished schedule at dose 1 mg/kg.; assay type: functional; method in brief: as §6
Rattus norvegicus [40] = assay: Geller-cook activity was determined using wilcoxon signed rank test on punished schedule at dose 3 mg/kg.; assay type: functional; method in brief: as §6
Rattus norvegicus [41] = assay: Mean number of shocks in vogel''s punished licking assay in rats by 3 mg/kg Diazepam; assay type: functional; method in brief: as §5

Row | Compound | pKi [5] | Change in Cl- current [7] | ED50 (Mus musculus [8]) [mg/kg] | Control (Mus musculus [9]) [%] | Acute electroshock activity (Mus musculus [10]) | ED50 (Rattus norvegicus [11]) [mg/kg] | inhibition [21] [%] | Shift [22] | Mean no. of shocks (Rattus norvegicus [25]) | Mean no. of shocks (Rattus norvegicus [26]) | Mean no. of shocks (Rattus norvegicus [27]) | Mean no. of shocks (Rattus norvegicus [28]) | Mean no. of shocks (Rattus norvegicus [29]) | Change in Cl- current [30] | also measured
1 | CC(C)(C)OC(=O)c1ncn2c1CN(C(=O)N1CCCC1)c1cc(Cl)ccc1-2.CCCC(=O)O | 8.59 | 0.38 | 14 | 105 | inactive | 29.7 |  |  |  |  |  |  |  |  | AUC [1]: 3680 ng·h/mL; Cmax [2]: 330 ng/mL; Tmax [3]: 1 h; half-life [4]: 7.6 h; Shift [6]: 0.53
2 | CC(C)n1c(=O)c2c(-c3noc(C4CC4)n3)ncn2c2ccccc21 [PANADIPLON] |  | 0.04 | 1.7 | 87 | inactive | 1.6 |  |  |  |  |  |  |  |  | Shift [12]: 0.06
3 | C[C@H]1CN(C(=O)N2Cc3c(C(=O)OC(C)(C)C)ncn3-c3ccc(Cl)cc32)C[C@H](C)N1 | 7.78 | 0.4 | > 30 | 69 |  | 7.4 | 45 | 0.37 | 3.3 | 3.9 | 5.2 | 8.8 | 5.6 | 1.05 | clearance [13]: 17.8 mL/min/kg; AUC [14]: 5010 ng·h/mL; AUC [15]: 2620 ng·h/mL; Cmax [16]: 660 ng/mL; bioavailability [17]: 54%; Tmax [18]: 0.25 h; half-life [19]: 1.5 h; half-life [20]: 2.4 h; Acute electroshock activity (Mus musculus [23]): inactive; Mean no. of shocks (Rattus norvegicus [24]): 14.8
4 | C[C@@H]1CN(C(=O)N2Cc3c(C(=O)OC(C)(C)C)ncn3-c3ccc(Cl)cc32)C[C@H](C)N1C | 8.35 | -0.2 | 7 | 36 | inactive | 14.8 | 86 | -0.06 | 8.4 | 8 | 7 | 18 | 18 | 1 | Clp (Rattus norvegicus [31]): 45.2 mL/min/kg; AUC (Rattus norvegicus [32]): 3570 ng·h/mL; half-life [33]: 0.57 h; Change in Cl- current [34]: 1; Gellar cook activity (Rattus norvegicus [35]): 38; Gellar cook activity (Rattus norvegicus [36]): 56; Gellar cook activity (Rattus norvegicus [37]): 36; Gellar cook activity (Rattus norvegicus [38]): 22; Gellar cook activity (Rattus norvegicus [39]): 53; Gellar cook activity (Rattus norvegicus [40]): 65; Mean no. of shocks (Rattus norvegicus [41]): 13
